“And” between values parts separate entries of the source, which are not always exact repeats. Equal entries are not always repeated.
Test system: Fibroblast
Test: Multiplex assay against human fibroblast
Type: toxicity, cell-based
How it was run: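 With compound added, live cells were imaged on a CQ1 microscope at 37°C and 5% CO2; staining with Hoechst33342, BioTracker Green Microtubule Cytoskeleton Dye, MitoTracker Red and Annexin V Alexa Fluor 680 had been done at seeding. The CellPathfinder machine-learning gating scheme split cells into Hoechst high-intensity objects or normal cells, normal cells into healthy, pyknosed or fragmented nuclei, and pyknosed cells into mitotic or apoptotic. The tubulin, mitochondrial-mass and membrane-permeability phenotypes are per cents of healthy-nucleus cells.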

[1] = 12 h, 1 µM, compound concentration 1 uM
[2] = 12 h, 10 µM, compound concentration 10 uM
[3] = 24 h, 1 µM, compound concentration 1 uM
[4] = 24 h, 10 µM, compound concentration 10 uM
[5] = 48 h, 1 µM, compound concentration 1 uM
[6] = 48 h, 10 µM, compound concentration 10 uM

O=C(Nc1ccccc1Br)N[C@@H]1CCN(c2ccc(C(F)(F)F)cn2)C1 [SB-705498]
Population Apoptotic (%) [1]: 20% and 15.79% | Population Healthy Nuclei (%) [1]: 43.71% and 74.07% | Population Hoechst High Intensity Objects (%) [1]: 0% | Population Membrane Permeable-Phenotype (%) [1]: 3.03% and 0% | Population Mitochondria Different-Phenotype (%) [1]: 12.12% and 8.57% | Population Mitotic Cells (%) [1]: 80% and 84.21% | Population Normal (%) [1]: 100% | Population Pyknosed Nuclei (%) [1]: 29.8% and 20.11% | Population Tubulin-Different-Phenotype (%) [1]: 33.33% and 14.29% | Total Cell Count [1]: 151 and 189 | Population Apoptotic (%) [2]: 10.94% and 22.22% | Population Fragmented Nuclei (%) [2]: 10.95% and 8.47% | Population Healthy Nuclei (%) [2]: 57.21% and 76.27% | Population Hoechst High Intensity Objects (%) [2]: 0% | Population Membrane Permeable-Phenotype (%) [2]: 3.48% and 7.41% | Population Mitochondria Different-Phenotype (%) [2]: 15.65% and 15.56% | Population Mitotic Cells (%) [2]: 89.06% and 77.78% | Population Normal (%) [2]: 100% | Population Pyknosed Nuclei (%) [2]: 31.84% and 15.25% | Population Tubulin-Different-Phenotype (%) [2]: 15.65% and 42.22% | Total Cell Count [2]: 201 and 177 | Population Apoptotic (%) [3]: 15.62% and 20% | Population Healthy Nuclei (%) [3]: 57.14% and 83% | Population Hoechst High Intensity Objects (%) [3]: 0% | Population Membrane Permeable-Phenotype (%) [3]: 3.12% and 1.81% | Population Mitochondria Different-Phenotype (%) [3]: 11.46% and 8.43% | Population Mitotic Cells (%) [3]: 84.38% and 80% | Population Normal (%) [3]: 100% | Population Pyknosed Nuclei (%) [3]: 19.05% and 12.5% | Population Tubulin-Different-Phenotype (%) [3]: 30.21% and 13.86% | Total Cell Count [3]: 168 and 200 | Population Apoptotic (%) [4]: 18.03% and 12% | Population Fragmented Nuclei (%) [4]: 9.01% and 6.59% | Population Healthy Nuclei (%) [4]: 64.81% and 78.44% | Population Hoechst High Intensity Objects (%) [4]: 0% | Population Membrane Permeable-Phenotype (%) [4]: 5.3% and 5.34% | Population Mitochondria Different-Phenotype (%) [4]: 9.93% and 20.61% | Population Mitotic Cells (%) [4]: 81.97% and 88% | Population Normal (%) [4]: 100% | Population Pyknosed Nuclei (%) [4]: 26.18% and 14.97% | Population Tubulin-Different-Phenotype (%) [4]: 29.8% and 41.98% | Total Cell Count [4]: 233 and 167 | Population Apoptotic (%) [5]: 25% and 18.18% | Population Fragmented Nuclei (%) [5]: 16.97% and 7.55% | Population Healthy Nuclei (%) [5]: 73.33% and 87.26% | Population Hoechst High Intensity Objects (%) [5]: 0% | Population Membrane Permeable-Phenotype (%) [5]: 3.31% and 0.54% | Population Mitochondria Different-Phenotype (%) [5]: 12.4% and 3.24% | Population Mitotic Cells (%) [5]: 75% and 81.82% | Population Normal (%) [5]: 100% | Population Pyknosed Nuclei (%) [5]: 9.7% and 5.19% | Population Tubulin-Different-Phenotype (%) [5]: 12.4% and 13.51% | Total Cell Count [5]: 165 and 212 | Population Apoptotic (%) [6]: 31.25% and 21.43% | Population Fragmented Nuclei (%) [6]: 9.02% and 8.28% | Population Healthy Nuclei (%) [6]: 84.43% and 83.43% | Population Hoechst High Intensity Objects (%) [6]: 0% | Population Membrane Permeable-Phenotype (%) [6]: 1.46% and 9.93% | Population Mitochondria Different-Phenotype (%) [6]: 12.62% and 5.67% | Population Mitotic Cells (%) [6]: 68.75% and 78.57% | Population Normal (%) [6]: 100% | Population Pyknosed Nuclei (%) [6]: 6.56% and 8.28% | Population Tubulin-Different-Phenotype (%) [6]: 17.48% and 42.55% | Total Cell Count [6]: 244 and 169

Cl.Clc1ccc2nsnc2c1NC1=NCCN1 [TIZANIDINE HYDROCHLORIDE]
Population Apoptotic (%) [1]: 38% and 33% | Population Fragmented Nuclei (%) [1]: 10% and 24% | Population Healthy Nuclei (%) [1]: 72% and 49% | Population Hoechst High Intensity Objects (%) [1]: 3% and 4% | Population Membrane Permeable-Phenotype (%) [1]: 0% and 5% | Population Mitochondria Different-Phenotype (%) [1]: 4% and 5% | Population Mitotic Cells (%) [1]: 61% and 66% | Population Normal (%) [1]: 96% and 95% | Population Pyknosed Nuclei (%) [1]: 17% and 25% | Population Tubulin-Different-Phenotype (%) [1]: 21% and 50% | Total Cell Count [1]: 155 and 182 | Population Apoptotic (%) [2]: 36% and 21% | Population Fragmented Nuclei (%) [2]: 18% and 24% | Population Healthy Nuclei (%) [2]: 60% and 45% | Population Hoechst High Intensity Objects (%) [2]: 4% | Population Membrane Permeable-Phenotype (%) [2]: 0% and 7% | Population Mitochondria Different-Phenotype (%) [2]: 8% and 7% | Population Mitotic Cells (%) [2]: 64% and 78% | Population Normal (%) [2]: 95% | Population Pyknosed Nuclei (%) [2]: 20% and 29% | Population Tubulin-Different-Phenotype (%) [2]: 29% and 33% | Total Cell Count [2]: 129 and 143 | Population Apoptotic (%) [3]: 52% and 42% | Population Healthy Nuclei (%) [3]: 76% and 49% | Population Hoechst High Intensity Objects (%) [3]: 2% and 4% | Population Membrane Permeable-Phenotype (%) [3]: 0% and 9% | Population Mitochondria Different-Phenotype (%) [3]: 0% and 4% | Population Mitotic Cells (%) [3]: 47% and 57% | Population Normal (%) [3]: 97% and 95% | Population Pyknosed Nuclei (%) [3]: 16% and 24% | Total Cell Count [3]: 146 and 182 | Population Apoptotic (%) [4]: 45% and 47% | Population Fragmented Nuclei (%) [4]: 19% | Population Healthy Nuclei (%) [4]: 60% and 48% | Population Hoechst High Intensity Objects (%) [4]: 1% and 2% | Population Membrane Permeable-Phenotype (%) [4]: 0% and 9% | Population Mitochondria Different-Phenotype (%) [4]: 5% and 6% | Population Mitotic Cells (%) [4]: 54% and 52% | Population Normal (%) [4]: 98% and 97% | Population Pyknosed Nuclei (%) [4]: 20% and 32% | Population Tubulin-Different-Phenotype (%) [4]: 20% and 34% | Total Cell Count [4]: 122 and 135 | Population Apoptotic (%) [5]: 47% and 55% | Population Fragmented Nuclei (%) [5]: 17% and 29% | Population Healthy Nuclei (%) [5]: 71% and 47% | Population Hoechst High Intensity Objects (%) [5]: 2% and 6% | Population Membrane Permeable-Phenotype (%) [5]: 2% and 6% | Population Mitochondria Different-Phenotype (%) [5]: 1% and 8% | Population Mitotic Cells (%) [5]: 52% and 44% | Population Normal (%) [5]: 97% and 93% | Population Pyknosed Nuclei (%) [5]: 10% and 23% | Population Tubulin-Different-Phenotype (%) [5]: 19% and 56% | Total Cell Count [5]: 167 and 166 | Population Apoptotic (%) [6]: 69% and 63% | Population Fragmented Nuclei (%) [6]: 26% and 35% | Population Healthy Nuclei (%) [6]: 56% and 42% | Population Hoechst High Intensity Objects (%) [6]: 2% | Population Membrane Permeable-Phenotype (%) [6]: 0% and 6% | Population Mitochondria Different-Phenotype (%) [6]: 5% and 11% | Population Mitotic Cells (%) [6]: 30% and 36% | Population Normal (%) [6]: 97% | Population Pyknosed Nuclei (%) [6]: 17% and 21% | Population Tubulin-Different-Phenotype (%) [6]: 26% and 44% | Total Cell Count [6]: 133 and 141

CCCC(CCC)C(=O)O [VALPROIC ACID]
Population Apoptotic (%) [1]: 42% and 57% | Population Fragmented Nuclei (%) [1]: 13% and 20% | Population Healthy Nuclei (%) [1]: 65% and 47% | Population Hoechst High Intensity Objects (%) [1]: 3% and 8% | Population Membrane Permeable-Phenotype (%) [1]: 2% and 10% | Population Mitotic Cells (%) [1]: 57% and 42% | Population Normal (%) [1]: 96% and 91% | Population Pyknosed Nuclei (%) [1]: 21% and 31% | Population Tubulin-Different-Phenotype (%) [1]: 27% and 49% | Population Apoptotic (%) [2]: 30% and 43% | Population Fragmented Nuclei (%) [2]: 29% and 16% | Population Healthy Nuclei (%) [2]: 60% and 53% | Population Hoechst High Intensity Objects (%) [2]: 4% and 2% | Population Membrane Permeable-Phenotype (%) [2]: 1% and 4% | Population Mitochondria Different-Phenotype (%) [2]: 3% and 8% | Population Mitotic Cells (%) [2]: 70% and 56% | Population Normal (%) [2]: 95% and 97% | Population Tubulin-Different-Phenotype (%) [2]: 16% and 41% | Population Apoptotic (%) [3]: 42% and 48% | Population Fragmented Nuclei (%) [3]: 11% and 22% | Population Healthy Nuclei (%) [3]: 69% and 53% | Population Hoechst High Intensity Objects (%) [3]: 5% and 7% | Population Membrane Permeable-Phenotype (%) [3]: 1% and 3% | Population Mitochondria Different-Phenotype (%) [3]: 2% and 7% | Population Mitotic Cells (%) [3]: 57% and 51% | Population Normal (%) [3]: 95% and 92% | Population Pyknosed Nuclei (%) [3]: 19% and 24% | Population Tubulin-Different-Phenotype (%) [3]: 22% and 54% | Population Apoptotic (%) [4]: 50% and 38% | Population Fragmented Nuclei (%) [4]: 27% and 30% | Population Healthy Nuclei (%) [4]: 66% and 46% | Population Hoechst High Intensity Objects (%) [4]: 6% and 3% | Population Membrane Permeable-Phenotype (%) [4]: 0% and 5% | Population Mitochondria Different-Phenotype (%) [4]: 1% and 4% | Population Mitotic Cells (%) [4]: 50% and 61% | Population Normal (%) [4]: 93% and 96% | Population Tubulin-Different-Phenotype (%) [4]: 21% and 41% | Population Apoptotic (%) [5]: 55% and 48% | Population Fragmented Nuclei (%) [5]: 18% and 36% | Population Healthy Nuclei (%) [5]: 66% and 44% | Population Hoechst High Intensity Objects (%) [5]: 7% | Population Membrane Permeable-Phenotype (%) [5]: 0% and 4% | Population Mitochondria Different-Phenotype (%) [5]: 1% and 7% | Population Mitotic Cells (%) [5]: 44% and 51% | Population Normal (%) [5]: 92% | Population Pyknosed Nuclei (%) [5]: 14% and 19% | Population Tubulin-Different-Phenotype (%) [5]: 19% and 55% | Population Apoptotic (%) [6]: 60% | Population Fragmented Nuclei (%) [6]: 30% and 33% | Population Healthy Nuclei (%) [6]: 60% and 51% | Population Hoechst High Intensity Objects (%) [6]: 1% and 5% | Population Membrane Permeable-Phenotype (%) [6]: 0% and 6% | Population Mitochondria Different-Phenotype (%) [6]: 1% and 5% | Population Mitotic Cells (%) [6]: 40% and 39% | Population Normal (%) [6]: 98% and 94% | Population Pyknosed Nuclei (%) [6]: 8% and 15% | Population Tubulin-Different-Phenotype (%) [6]: 18% and 46%

Source: ChEMBL document CHEMBL5724801, “EUbOPEN Chemogenomics Library - Multiplex” (2024)
